Reference: ChEMBL document CHEMBL1126896, “Preparation and anti-HIV activity of O-acylated heparin and dermatan sulfate derivatives with low anticoagulant effect” (J Med Chem, 1993)

What was measured:
MT4 [1] = test: Selectivity index for CC50 (cytotoxic concentration based on reduction of viability of mock-infected MT-4 cells) to that of EC50 against HIV-2; type: functional
Procedure, shortened: (§1)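 MT-4 cells at 3 × 10^5 cells/mL were infected with HIV-1 IIIB or HIV-2 ROD at 100 CCID50/mL, or mock-infected, alongside serial compound dilutions. Viability was read by MTT after 5 days at 37 °C. CC50 comes from mock-infected cells and EC50 from protection against cytopathicity. Index = CC50/EC50.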

[2] = In vitro anticoagulant activity determined by clotting test of activated partial thromboplastin time (APTT) on a pool of human plasma; type: functional
Procedure, shortened: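 Activated partial thromboplastin time clotting test on pooled human plasma, run on an automatic coagulometer. Activities were calculated according to the European Pharmacopoeia.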

MT4 [3] = test: Effective concentration to achieve 50% protection of MT-4 cells against the cytopathic effect of HIV-1; type: functional, cell-based
HuT78 = test: Giant-cell formation between persistently HIV-1 infected HUT-78 cells and uninfected MOLT-4 cells; type: functional, cell-based
Procedure, shortened: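 MOLT-4 cells were co-cultured with an equal number of HUT-78 cells persistently infected with HIV-1 IIIB or HIV-2 ROD, with varying compound concentrations. Syncytia were counted by flow cytofluorography after 24 h. EC50 is the concentration giving 50% protection against giant-cell formation.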

MT4 [4] = test: Effective concentration to achieve 50% protection of MT-4 cells against the cytopathic effect of HIV-2; type: functional, cell-based
MT4 [5] = test: Selectivity index for CC50 (cytotoxic concentration based on the reduction of the viability of mock-infected MT-4 cells) to that of EC50 against HIV-1; type: functional; procedure, shortened: as §1
[6] = Homo sapiens, MT4, read-out: EC50
[7] = Homo sapiens, HuT78, read-out: EC50

For `COC1C(NC(C)=O)C(OC2C(C(=O)[O-])OC(OC3C(NC(C)=O)C(OC4C(C(=O)[O-])OC(C)C(OC(C)=O)C4O)OC(COC(C)=O)C3OS(=O)(=O)[O-])C(OC(C)=O)C2OC(C)=O)OC(COC(C)=O)C1OS(=O)(=O)[O-].[Na+].[Na+].[Na+].[Na+]` (stereo unspecified), the Selectivity index (MT4 [1]) was 5.7, the APTT [2] was 1.7 IU mg-1 and the EC50 (MT4 [3]; [6]) was > 500 µg/mL. The EC50 (HuT78; [7]) was > 50 µg/mL and the EC50 (MT4 [4]; [6]) was 88 µg/mL.

For `CC(=O)N[C@H]1[C@@H](O[C@H]2[C@H](O)[C@@H](OC(C)=O)[C@H](O[C@H]3[C@@H](OS(=O)(=O)[O-])[C@@H](NS(=O)(=O)[O-])[C@@H](O[C@H]4[C@H](O)[C@@H](OS(=O)(=O)[O-])[C@H](O[C@H]5[C@H](O)[C@@H](CO)O[C@@H]5COS(=O)(=O)[O-])O[C@H]4C(=O)[O-])O[C@@H]3COS(=O)(=O)[O-])O[C@@H]2C(=O)[O-])O[C@H](COS(=O)(=O)[O-])[C@@H](O[C@@H]2O[C@@H](C(=O)[O-])[C@@H](O)[C@H](O)[C@H]2OC(C)=O)[C@@H]1O.[Na+].[Na+].[Na+].[Na+].[Na+].[Na+].[Na+].[Na+].[Na+]`, the APTT [2] was 11 IU mg-1, the EC50 (MT4 [3]; [6]) was 77 µg/mL and the Selectivity index (MT4 [5]) was >8.

`COC1C(NC(C)=O)C(OC2C(C(=O)[O-])OC(OC3C(NC(C)=O)C(OC4C(C(=O)[O-])OC(C)C(OC(=O)CCC(=O)[O-])C4O)OC(COC(=O)CCC(=O)[O-])C3OS(=O)(=O)[O-])C(OC(=O)CCC(=O)[O-])C2OC(=O)CCC(=O)[O-])OC(COC(=O)CCC(=O)[O-])C1OS(=O)(=O)[O-].[Na+].[Na+].[Na+].[Na+].[Na+].[Na+].[Na+].[Na+].[Na+]` (stereo unspecified) gave a Selectivity index (MT4 [1]) of 2, an APTT [2] of 9 IU mg-1 and an EC50 (MT4 [3]; [6]) of 150 µg/mL. For the same molecule, the Selectivity index (MT4 [5]) was 1.7 and the EC50 (MT4 [4]; [6]) was 50.4 µg/mL.

With `CCCCCCCC(=O)OC/C(=C\C(=O)[O-])OC1OC(COS(=O)(=O)[O-])C(OC2OC(C(=O)[O-])C(OC3OC(COS(=O)(=O)[O-])C(OC4OC(C(=O)[O-])C(OC5OC(CS(=O)(=O)[O-])C(O)C(OC(=O)CCCCCCC)C5NS(=O)(=O)[O-])C(OC(=O)CCCCCCC)C4OS(=O)(=O)[O-])C(OC(=O)CCCCCCC)C3NS(=O)(=O)[O-])C(OC(=O)CCCCCCC)C2OS(=O)(=O)[O-])C(OC(=O)CCCCCCC)C1NS(=O)(=O)[O-].[Na+].[Na+].[Na+].[Na+].[Na+].[Na+].[Na+].[Na+].[Na+].[Na+].[Na+]` (stereo unspecified) the Selectivity index (MT4 [1]) was >1, the EC50 (MT4 [3]; [6]) was 3.3 µg/mL and the EC50 (HuT78; [7]) was 20 µg/mL. The Selectivity index (MT4 [5]) was 6 and the EC50 (MT4 [4]; [6]) was > 23.2 µg/mL.

`CCCC(=O)OC/C(=C\C(=O)[O-])O[C@H]1O[C@H](COS(=O)(=O)[O-])[C@@H](O[C@@H]2O[C@@H](C(=O)[O-])[C@@H](O[C@H]3O[C@H](COS(=O)(=O)[O-])[C@@H](O[C@@H]4O[C@@H](C(=O)[O-])[C@@H](O[C@H]5O[C@H](CS(=O)(=O)[O-])[C@@H](O)[C@H](OC(=O)CCC)[C@H]5NS(=O)(=O)[O-])[C@H](OC(=O)CCC)[C@H]4OS(=O)(=O)[O-])[C@H](OC(=O)CCC)[C@H]3NS(=O)(=O)[O-])[C@H](OC(=O)CCC)[C@H]2OS(=O)(=O)[O-])[C@H](OC(=O)CCC)[C@H]1NS(=O)(=O)[O-].[Na+].[Na+].[Na+].[Na+].[Na+].[Na+].[Na+].[Na+].[Na+].[Na+].[Na+]` (stereo in doubt; 2d) showed an APTT [2] of 12 IU mg-1, an EC50 (MT4 [3]; mt4) of 0.35 µg/mL and an EC50 (HuT78; hut78) of 2.6 µg/mL. For the same molecule, the Selectivity index (MT4 [5]) was >1430.

For `CCCC(=O)OC/C(=C\C(=O)[O-])O[C@H]1O[C@H](COS(=O)(=O)[O-])[C@@H](O[C@@H]2O[C@@H](C(=O)[O-])[C@@H](O[C@H]3O[C@H](COS(=O)(=O)[O-])[C@@H](O[C@@H]4O[C@@H](C(=O)[O-])[C@@H](O[C@H]5O[C@H](CS(=O)(=O)[O-])[C@@H](O)[C@H](OC(=O)CCC)[C@H]5NS(=O)(=O)[O-])[C@H](OC(=O)CCC)[C@H]4OS(=O)(=O)[O-])[C@H](OC(=O)CCC)[C@H]3NS(=O)(=O)[O-])[C@H](OC(=O)CCC)[C@H]2OS(=O)(=O)[O-])[C@H](OC(=O)CCC)[C@H]1NS(=O)(=O)[O-].[Na+].[Na+].[Na+].[Na+].[Na+].[Na+].[Na+].[Na+].[Na+].[Na+].[Na+]` (stereo in doubt; 3c), the Selectivity index (MT4 [1]) was 282, the APTT [2] was 7 IU mg-1 and the EC50 (HuT78; hut78) was 60.4 µg/mL. The Selectivity index (MT4 [5]) was 1032 and the EC50 (MT4 [4]; mt4) was 1.17 µg/mL.

For `CCCC(=O)OC/C(=C\C(=O)[O-])O[C@H]1O[C@H](COS(=O)(=O)[O-])[C@@H](O[C@@H]2O[C@@H](C(=O)[O-])[C@@H](O[C@H]3O[C@H](COS(=O)(=O)[O-])[C@@H](O[C@@H]4O[C@@H](C(=O)[O-])[C@@H](O[C@H]5O[C@H](CS(=O)(=O)[O-])[C@@H](O)[C@H](OC(=O)CCC)[C@H]5NS(=O)(=O)[O-])[C@H](OC(=O)CCC)[C@H]4OS(=O)(=O)[O-])[C@H](OC(=O)CCC)[C@H]3NS(=O)(=O)[O-])[C@H](OC(=O)CCC)[C@H]2OS(=O)(=O)[O-])[C@H](OC(=O)CCC)[C@H]1NS(=O)(=O)[O-].[Na+].[Na+].[Na+].[Na+].[Na+].[Na+].[Na+].[Na+].[Na+].[Na+].[Na+]` (stereo in doubt; 4a), the Selectivity index (MT4 [1]) was > 7140, the APTT [2] was 0.3 IU mg-1 and the EC50 (MT4 [3]; mt4) was 115 µg/mL. The EC50 (HuT78; hut78) was > 100 µg/mL and the Selectivity index (MT4 [5]) was >4.

In the case of `CCCC(=O)OC/C(=C\C(=O)[O-])O[C@H]1O[C@H](COS(=O)(=O)[O-])[C@@H](O[C@@H]2O[C@@H](C(=O)[O-])[C@@H](O[C@H]3O[C@H](COS(=O)(=O)[O-])[C@@H](O[C@@H]4O[C@@H](C(=O)[O-])[C@@H](O[C@H]5O[C@H](CS(=O)(=O)[O-])[C@@H](O)[C@H](OC(=O)CCC)[C@H]5NS(=O)(=O)[O-])[C@H](OC(=O)CCC)[C@H]4OS(=O)(=O)[O-])[C@H](OC(=O)CCC)[C@H]3NS(=O)(=O)[O-])[C@H](OC(=O)CCC)[C@H]2OS(=O)(=O)[O-])[C@H](OC(=O)CCC)[C@H]1NS(=O)(=O)[O-].[Na+].[Na+].[Na+].[Na+].[Na+].[Na+].[Na+].[Na+].[Na+].[Na+].[Na+]` (stereo in doubt; 4b), the Selectivity index (MT4 [1]) is reported as >50000, the APTT [2] is reported as 1.5 IU mg-1 and the EC50 (MT4 [3]; mt4) is reported as 20.9 µg/mL. For the same molecule, the EC50 (HuT78; hut78) was 17.4 µg/mL and the Selectivity index (MT4 [5]) was >24.

For `CCCC(=O)OC/C(=C\C(=O)[O-])O[C@H]1O[C@H](COS(=O)(=O)[O-])[C@@H](O[C@@H]2O[C@@H](C(=O)[O-])[C@@H](O[C@H]3O[C@H](COS(=O)(=O)[O-])[C@@H](O[C@@H]4O[C@@H](C(=O)[O-])[C@@H](O[C@H]5O[C@H](CS(=O)(=O)[O-])[C@@H](O)[C@H](OC(=O)CCC)[C@H]5NS(=O)(=O)[O-])[C@H](OC(=O)CCC)[C@H]4OS(=O)(=O)[O-])[C@H](OC(=O)CCC)[C@H]3NS(=O)(=O)[O-])[C@H](OC(=O)CCC)[C@H]2OS(=O)(=O)[O-])[C@H](OC(=O)CCC)[C@H]1NS(=O)(=O)[O-].[Na+].[Na+].[Na+].[Na+].[Na+].[Na+].[Na+].[Na+].[Na+].[Na+].[Na+]` (stereo in doubt; 4j), the Selectivity index (MT4 [1]) was 2381, the APTT [2] was 19.8 IU mg-1 and the EC50 (HuT78; hut78) was 10.7 µg/mL. It also gave an EC50 (MT4 [4]; mt4) of 0.21 µg/mL.
